These results are taken from ChEMBL document CHEMBL1130344, “Discovery of TBC11251, a potent, long acting, orally active endothelin receptor-A selective antagonist” (J Med Chem, 1997).

One may read the IC50 as the concentration that inhibits the measured activity by half. A low value points to inhibition by little substance. The term inhibition in vivo denotes the change of the read-out against control, counted positive when it falls. By bioavailability is commonly meant the share of a dose that reaches the circulation, judged against a reference dose that is usually intravenous. A low value points to little systemic uptake. What is called half-life is the time in which the quantity being followed falls by half. A higher half-life goes with slow decline. Usually Ki stands for the dissociation constant of the complex between target and ligand, obtained from inhibition or displacement. Higher therefore signals weaker binding.

Data set [1] concerns the target T1, Endothelin-1 receptor (Homo sapiens, UniProt P25101).
T1 sequence (P25101 whole entry): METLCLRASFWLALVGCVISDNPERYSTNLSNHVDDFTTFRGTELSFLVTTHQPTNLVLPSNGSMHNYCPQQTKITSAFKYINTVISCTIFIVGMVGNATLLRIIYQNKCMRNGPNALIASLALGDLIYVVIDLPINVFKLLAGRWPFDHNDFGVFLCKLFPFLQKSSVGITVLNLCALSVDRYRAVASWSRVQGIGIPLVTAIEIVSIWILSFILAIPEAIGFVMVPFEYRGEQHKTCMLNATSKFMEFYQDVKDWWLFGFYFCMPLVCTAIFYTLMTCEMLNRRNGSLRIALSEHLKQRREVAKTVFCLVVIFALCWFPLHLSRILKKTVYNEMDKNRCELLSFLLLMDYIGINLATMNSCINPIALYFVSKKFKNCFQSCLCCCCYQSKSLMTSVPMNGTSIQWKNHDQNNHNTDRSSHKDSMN
Kind of data set: In vitro inhibition of endothelin binding to human Endothelin A receptor using [125I]-labeled ET-1 competition assay. The essentials:
(§1)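 Membranes in 30 mM HEPES pH 7.4 with 150 mM NaCl, 5 mM MgCl2 and 0.05% bacitracin: […] for ET_B (ET_B from COS 7 cells transfected with human ET_B DNA). Competition against 4 pM [125I]ET-1, 0.25% DMSO final, in triplicate, for 16–18 h at 24 °C. Nonspecific binding with 100 nM ET-1. Bound radioactivity gamma-counted after centrifugation.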

Data set [2] addresses T2, Endothelin receptor type B (Homo sapiens, UniProt P24530).
T2 sequence (P24530 whole entry): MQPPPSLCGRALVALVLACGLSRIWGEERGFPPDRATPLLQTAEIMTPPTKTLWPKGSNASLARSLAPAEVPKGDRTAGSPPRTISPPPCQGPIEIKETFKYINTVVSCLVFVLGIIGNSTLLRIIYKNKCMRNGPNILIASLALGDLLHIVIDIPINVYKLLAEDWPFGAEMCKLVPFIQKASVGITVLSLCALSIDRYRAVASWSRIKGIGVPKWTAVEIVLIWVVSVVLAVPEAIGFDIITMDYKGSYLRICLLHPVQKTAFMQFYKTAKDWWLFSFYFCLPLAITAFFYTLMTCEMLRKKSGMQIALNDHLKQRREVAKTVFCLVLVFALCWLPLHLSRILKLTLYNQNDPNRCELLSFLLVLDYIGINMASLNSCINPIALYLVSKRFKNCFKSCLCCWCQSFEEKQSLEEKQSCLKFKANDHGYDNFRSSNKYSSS
As to the kind of experiment: In vitro inhibition of endothelin binding to human Endothelin B receptor using [125I]-labeled ET-1 competition assay. In a few lines:
as §1

A short description of data set [3]: Phosphoinositol hydrolysis in TE671 or transfected cos 7 cells. It is filed as functional, cell-based. Particulars: read-out: pA2 (converted). In a few lines:
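TE 671 or transfected COS 7 cells were grown to confluence, then labelled for 16 h with [3H]myoinositol in inositol-free RPMI with 10% inositol-free FCS at 37 °C, 6% CO2. They were preincubated 10 min in LiCl-containing HEPES buffer pH 7.4 ± test compound, then given ET-1 at varying concentrations for 45 min. Inositol phosphates were extracted with ice-cold methanol (Berridge method), and well protein was measured by BCA.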

The test system of data set [4] is Rattus norvegicus. As to the kind of experiment: The compound was tested in vivo for percent inhibition in ET-1 challenge in rats at 15 mg/kg. It is filed as functional. In a few lines: (§2)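 Male Sprague–Dawley rats (250–350 g) were cannulated (femoral artery/vein) under methohexital, then restrained conscious with 60 min recovery. Autonomic blockade used iv atropine methyl nitrate 3 mg/kg plus propranolol 2 mg/kg. Vehicle was 1 M Tris base or sodium bicarbonate.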

The nature of data set [5]: Oral bioavailability in rat. It is filed as ADME, organism-based. As to conditions: in vivo. The essentials:
(§3)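 Rats (48 h post-surgery recovery) received 20–50 mg/kg at 1 mL/kg iv or 10 mL/kg po. Serial caudal-vein blood samples were taken over 24 h, and plasma was stored at -20 °C until assay. Bioavailability came from comparing dose and AUC.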

Data set [6] is described as follows: Serum half life in rat. It is filed as ADME, organism-based. In a few lines:
as §3

The nature of data set [7]: The serum half life of the compound. It is filed as ADME, cell-free.
For data set [8], the system named is Rattus norvegicus. Kind of data set: In vivo efficacy in acute hypoxia induced pulmonary hypertension in rats following oral administration. It is filed as functional, organism-based.
A short description of data set [9]: Oral bioavailability in dog. It is filed as ADME, organism-based, Canis lupus familiaris. Particulars: in vivo. In a few lines:
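Dogs (7 days post-surgery recovery) were dosed iv at 1 mL/kg via the right saphenous vein, or by oral gavage at 2 mL/kg plus an aqueous flush after overnight fasting. Routes were crossed over 7 days later. Plasma levels were followed over 24 h, and bioavailability came from comparing dose and AUC.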

Data set [10] concerns the target T1, Endothelin-1 receptor. As to the kind of experiment: Binding affinity against human Endothelin A receptor.
Data set [11] relates to Rattus norvegicus. Kind of data set: In vivo efficacy in acute hypoxia induced pulmonary hypertension in rats following intravenous administration. The data set is classed as functional, organism-based.
Data set [12] has as its system Rattus norvegicus. Kind of data set: The compound was tested in vivo for percent inhibition in ET-1 challenge in rats at 60 mg/kg. The data set is classed as functional. The essentials: as §2
The subject of data set [13] is Rattus norvegicus. As to the kind of experiment: The compound was tested in vivo for percent inhibition in ET-1 challenge in rats at 15 mg/kg; not active. The data set is classed as functional, organism-based. The arrangement: dose 15 mg/kg. The essentials: as §2

Activity calls are given as the source filed them. The calls are words filed in the database; no cut-off is given here. Bounds are passed on as bounds.

As to `Cc1noc(NS(=O)(=O)c2ccsc2C(=O)Cc2ccc3c(c2)OCO3)c1Br`, the IC50 in data set [1] worked out at 14 nM.
`Cc1noc(NS(=O)(=O)c2ccsc2C(=O)NC(=O)c2ccc3c(c2)OCO3)c1Br`: the IC50 in data set [2] was found to be 37200 nM; in [1], 887 nM.
As for `Cc1noc(NS(=O)(=O)c2ccsc2C(O)Cc2ccc3c(c2)OCO3)c1Cl` (stereo not given), the IC50 in data set [2] is 15700 nM; in data set [1], 56 nM.
Turning to `CC#N.Cc1noc(NS(=O)(=O)c2ccsc2C(=O)Cc2cc3c(cc2C#N)OCO3)c1Cl`, the Kb in data set [3] was 10 nM. In data set [4], the inhibition in vivo at 15 mg/kg is 52%. Besides, the IC50 worked out at 723 nM in data set [2] and 1.3 nM in data set [1].
In the case of `COc1cc(C#N)c(NC(=O)c2sccc2S(=O)(=O)Nc2onc(C)c2Cl)cc1OC`, the inhibition in vivo at 15 mg/kg in data set [4] was found to be 50%. The compound further showed a bioavailability in data set [5] of 2%. The half-life in data set [6] is below 0.15 h.
For `Cc1ccc(CC(=O)c2sccc2S(=O)(=O)Nc2onc(C)c2Br)cc1`, the IC50 in data set [1] stood at 20 nM.
Still for that read-out and setting: in the case of `Cc1ccc(CC(=O)c2sccc2S(=O)(=O)Nc2onc(C)c2Cl)c(C)c1` it was 0.97 nM.
Regarding `Cc1noc(NS(=O)(=O)c2ccsc2C(=O)c2ccc3c(c2)OCO3)c1Br`, the IC50 is 15400 nM in data set [2] and 2000 nM in data set [1].
In turn, `Cc1ccc(C)c(CC(=O)c2sccc2S(=O)(=O)Nc2onc(C)c2Cl)c1` had an IC50 in data set [1] of 7.2 nM.
Take `Cc1noc(NS(=O)(=O)c2ccsc2C(=O)Cc2ccc3c(c2)OCO3)c1C`: in data set [2], the IC50 was found to be 27200 nM.
As for `COc1cccc(CC(=O)c2sccc2S(=O)(=O)Nc2onc(C)c2Cl)c1`, the IC50 in data set [2] came to 19100 nM; in [1] it was 30 nM.
The compound `COc1ccc(NC(=O)c2sccc2S(=O)(=O)Nc2onc(C)c2Cl)c(C)c1` came in with an inhibition in vivo at 15 mg/kg in data set [4] of 33%. In [7], this compound returned a half-life below 9 min.
For the compound `Cc1noc(NS(=O)(=O)c2ccsc2C2(Cc3ccc4c(c3)OCO4)OCCO2)c1Cl`, the IC50 was 2100 nM in data set [2] and 123 nM in data set [1].
As for `Cc1cc2c(cc1CC(=O)c1sccc1S(=O)(=O)Nc1onc(C)c1Cl)OCO2` [SITAXENTAN], the Kb in data set [3] was 10 nM. For the same compound, the inhibition in vivo at 15 mg/kg in [4] is 41%. In addition, the IC50 in data set [2] was 9800 nM; in data set [1], 1.4 nM. The bioavailability was determined as 60% in [5] and 90% in data set [9]. For the same compound, the EC50 was 1 mg/kg in data set [8] and 0.5 mg/kg in [11]. The compound also gave an inhibition constant Ki in data set [10] of 0.43 nM. For the same compound, the half-life in data set [6] is 6.7 h.
For `Cc1noc(NS(=O)(=O)c2ccsc2C(=O)Cc2ccc3c(c2)OCO3)c1Cl`, the Kb in [3] was 178 nM. This compound also returned an inhibition in vivo at 60 mg/kg in [12] of 41%. Besides, the results for the IC50 in [2] and in data set [1] were 7000 nM and 18 nM, respectively. The bioavailability in data set [5] came out at 30%. In [6], this compound gave a half-life of 1.5 h.
On to `Cc1ccc(CC(=O)c2sccc2S(=O)(=O)Nc2onc(C)c2C)cc1`, for which the IC50 turned out to be 29200 nM in data set [2] and 27 nM in [1].
As for `Cc1cc2c(cc1CC(=O)c1sccc1S(=O)(=O)Nc1onc(C)c1C)OCO2`, the inhibition in vivo at 15 mg/kg in data set [4] was found to be 33%. Further, the bioavailability in data set [5] was 100%. In addition, the half-life in data set [6] was 7 h.
Turning to `Cc1noc(NS(=O)(=O)c2ccsc2/C(Cc2ccc3c(c2)OCO3)=N\O)c1Cl`, the IC50 in data set [2] came out at 4200 nM; in data set [1], 1100 nM.
With `Cc1ccc(NC(=O)c2sccc2S(=O)(=O)Nc2onc(C)c2Cl)cc1`, in [5], the bioavailability was 0%. Moreover, the half-life in data set [6] is below 0.5 h. Further, in data set [13], the inhibition result is “inactive”.
`Cc1ccc(CC(=O)c2sccc2S(=O)(=O)Nc2onc(C)c2Br)c(C)c1`: the IC50 in [2] was determined as 3500 nM; in data set [1] it was 0.76 nM.
In the case of `Cc1noc(NS(=O)(=O)c2ccsc2C(C)(O)Cc2ccc3c(c2)OCO3)c1Cl` (stereo not given), the IC50 was above 100000 nM in data set [2] and 22200 nM in data set [1].
Take `Cc1noc(NS(=O)(=O)c2ccsc2C(Cc2ccc3c(c2)OCO3)N(C)C)c1Cl` (stereo not given): the IC50 in [2] is above 100000 nM; in data set [1], 21000 nM.
Take `Cc1noc(NS(=O)(=O)c2ccsc2C(=O)Nc2ccc3c(c2C)OCO3)c1Cl`: the inhibition in vivo at 15 mg/kg in data set [4] was found to be 14%. For the same compound, the figures for the IC50 in [2] and in data set [1] were 355000 nM and 3 nM, respectively.
In [4], `CC(=O)c1c(NC(=O)c2sccc2S(=O)(=O)Nc2onc(C)c2Cl)ccc2c1OCO2` came in with an inhibition in vivo at 15 mg/kg of 18%. In addition, the IC50 was 32600 nM in data set [2] and 10 nM in [1]. In data set [5], the bioavailability was determined as 27%. The compound also showed a half-life in [6] of 2.5 h.
For the compound `Cc1cc2c(cc1CC(=O)c1sccc1S(=O)(=O)Nc1noc(C)c1Cl)OCO2`, the Kb in data set [3] was 3.39 nM. Moreover, in [2], the IC50 is 3900 nM.
Take `Cc1noc(NS(=O)(=O)c2ccsc2C(=O)Nc2ccc3c(c2)OCO3)c1Br`: in data set [5], the bioavailability was found to be 0%. The half-life in data set [6] is below 0.5 h. The inhibition entry in data set [13] was “inactive”.
As to `Cc1noc(NS(=O)(=O)c2ccsc2C(=O)Nc2ccc3c(c2C#N)OCO3)c1Cl`, 15 mg/kg produced 8% inhibition in vivo in data set [4]. Further, the results for the IC50 in [2] and in data set [1] were 40400 nM and 3.4 nM, respectively. This compound displayed a bioavailability in [5] of 8%. This compound showed a half-life in [6] of 2.5 h.
Regarding `Cc1noc(NS(=O)(=O)c2ccsc2C(=O)N2CCN(Cc3ccc4c(c3)OCO4)CC2)c1Cl`, in data set [1], the IC50 was determined as 19600 nM. In other words, the double-digit micromolar range.
